# High-throughput results (PubChem)
# RAD52 anneal inh = inhibitors of human RAD52 DNA annealing | 360,000 tested, 0.46% active | P43351 | inhibition, % at 18.7 µM | AID 651710 | recombinant RAD52 DNA annealing, FRET fluorescence;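 active = every replicate showing at least 50% inhibition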
# Apaf-1 inh = blocks human Apaf-1 apoptosome activity; 330,000 tested, 0.71% active; O14727; inhibition, % at 20 µM; reconstituted apoptosome caspase-3 activity, DEVD-Rh110 fluorescence; active = inhibition of at least 40% at 20 µM;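 note: plate controls were DMSO wells for no effect and DEVD-CHO caspase inhibitor wells for full effect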
# Target sequence (O14727 whole entry, looked up): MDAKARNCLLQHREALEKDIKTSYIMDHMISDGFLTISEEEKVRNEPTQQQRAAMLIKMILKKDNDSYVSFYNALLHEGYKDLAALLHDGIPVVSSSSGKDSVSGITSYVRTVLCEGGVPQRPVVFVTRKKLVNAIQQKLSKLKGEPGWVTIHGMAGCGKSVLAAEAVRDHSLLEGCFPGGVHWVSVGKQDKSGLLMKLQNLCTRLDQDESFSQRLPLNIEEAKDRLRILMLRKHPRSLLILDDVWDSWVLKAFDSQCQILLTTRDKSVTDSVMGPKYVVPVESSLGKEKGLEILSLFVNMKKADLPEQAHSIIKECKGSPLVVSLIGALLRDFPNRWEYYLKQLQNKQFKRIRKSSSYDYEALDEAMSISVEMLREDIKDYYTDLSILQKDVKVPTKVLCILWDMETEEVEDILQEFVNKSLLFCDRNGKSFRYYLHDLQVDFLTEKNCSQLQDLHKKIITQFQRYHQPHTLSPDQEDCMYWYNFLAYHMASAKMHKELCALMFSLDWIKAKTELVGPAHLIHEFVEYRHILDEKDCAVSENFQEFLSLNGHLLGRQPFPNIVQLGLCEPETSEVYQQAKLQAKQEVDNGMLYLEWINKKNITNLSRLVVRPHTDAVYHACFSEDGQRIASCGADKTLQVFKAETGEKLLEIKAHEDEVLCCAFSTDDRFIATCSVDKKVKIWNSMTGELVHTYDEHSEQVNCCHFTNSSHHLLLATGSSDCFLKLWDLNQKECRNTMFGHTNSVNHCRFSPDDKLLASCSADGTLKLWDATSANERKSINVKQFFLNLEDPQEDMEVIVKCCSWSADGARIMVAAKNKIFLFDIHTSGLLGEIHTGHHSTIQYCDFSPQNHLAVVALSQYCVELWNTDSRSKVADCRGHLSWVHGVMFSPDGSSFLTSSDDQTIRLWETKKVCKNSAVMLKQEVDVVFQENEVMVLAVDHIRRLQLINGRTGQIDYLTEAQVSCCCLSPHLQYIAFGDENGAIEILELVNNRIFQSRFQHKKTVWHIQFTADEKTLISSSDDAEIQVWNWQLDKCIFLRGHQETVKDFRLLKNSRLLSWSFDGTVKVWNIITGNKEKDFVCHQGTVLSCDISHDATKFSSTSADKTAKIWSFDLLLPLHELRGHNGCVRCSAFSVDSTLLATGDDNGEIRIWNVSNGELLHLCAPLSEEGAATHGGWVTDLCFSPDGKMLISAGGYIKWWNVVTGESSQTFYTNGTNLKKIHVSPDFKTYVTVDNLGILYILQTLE
#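 System: Apoptosome proteins | Medium: Hepes pH 7.5 with detergent and BSA | Also added: Cytochrome c trigger plus (Z-DEVD)2-Rh110 caspase-3 substrate | Incubation: 30 min compound preincubation, 50 min activation, room temperature | Detection: Rhodamine 110 fluorescence at Ex 480/Em 540 nm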
# DNA FID counter = counter-screen for HCV NS3 helicase inhibitors: DNA intercalator displacement. inhibition, % at 7.9 µM. 290,000 tested, 0.17% active. DNA fluorescent intercalator displacement, fluorescence; in the data active = inhibition above about 37%;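 note: 0% = vehicle and 100% = reference compound; higher means more ethidium bromide displaced from hairpin DNA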
# UBC13 polyUb = human UBC13 polyubiquitination inhibition. 330,000 tested, 0.47% active. P61088. AID 485273. UBC13 polyubiquitin chain formation, TR-FRET. inhibition, % at 20 µM; in the data active = inhibition above about 45%, passing the limit was not always enough
# Neddyl block = blocks human cullin neddylation; TR-FRET cullin neddylation, biochemical; calls only at 25 µM; 360,000 tested, 0.58% active; in the data active = inhibition above about 36%
# RAD54 branch = RAD54 (human) branch migration inhibition | Q92698 | RAD54 Holliday junction branch migration, FAM/BHQ fluorescence | inhibition, % at 10.4 µM | 360,000 tested, 0.14% active | AID 602329;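 active = mean normalized replicate activity at least 40 and at least half of replicates scoring 40 or more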;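 note: 0% = median of neutral control wells and 100% = median of positive control wells; inhibitors cause a drop in the FAM fluorescence signal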
# Apaf-1 inh conf = Apaf-1 inhibition, single-dose confirmed | shares compounds with Apaf-1 inh | inhibition, % at 20 µM | reconstituted apoptosome, caspase-3 DEVD-Rh110 fluorescence | AID 504614 | 1,800 tested, 25% active;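 active = mean inhibition of at least 40% at 20 µM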;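 note: plate controls were DMSO wells for no effect and DEVD-CHO caspase inhibitor control wells for full effect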
# Rh110 interf inh = interferes with Rh110 fluorescence, flagging false Apaf-1 inhibitors; Rh110 fluorescence interference, quenched caspase reaction; activation (fluorescence interference), % at 20 µM; 1,800 tested, under 10 active; AID 504615; shares compounds with Apaf-1 inh;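 active = signal rise of 40% or more at 20 µM, treated as a fluorescence artifact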
# Fluor interf inh = shows fluorescence interference in the Apaf-1 inhibitor assay format. fluorescence interference counterscreen, Apaf-1 assay format. shares compounds with Apaf-1 inh. IC50, µM. 460 tested, under 10 active; call rule not given here
# * hit, by the source's call; i = inactive; . = no result shown. Sampled rows, rich in hits. Any-hit rate of the full collection: about 1.6%.
SMILES,RAD52 anneal inh,Apaf-1 inh,DNA FID counter,UBC13 polyUb,Neddyl block,RAD54 branch,Apaf-1 inh conf,Rh110 interf inh,others
CCCOc1cc(NCc2ccccc2)c2ncn(C(C)C)c2c1,2.0,44.2*,.,25.2,i,-13.9,54.2*,22.4,Fluor interf inh=>100
O=C(C[C@H]1CC[C@@H]2[C@H](COC[C@@H](O)CN2C(=O)c2cccnc2)O1)NC1Cc2ccccc2C1,-54.0,.,.,.,.,4.4,.,.,
CC1=NN(c2ccc(C)cc2C)C(=O)C1C(c1cccc(O)c1)C1C(=O)N(c2ccc(C)cc2C)N=C1C (stereo not given),.,85.3*,-13.2,-30.0,i,4.8,27.4,-1.6,
Brc1ccc(-c2cn3nc4c(nc3n2)CCCC4)cc1,.,41.2*,-3.8,11.1,i,.,31.9,7.0,
Cc1ccnc(NS(=O)(=O)c2cccs2)c1,.,-22.6,-1.4,-6.7,i,2.0,.,.,
COc1ccc2c3c(n(C)c2c1)[C@@H](CO)N(S(C)(=O)=O)CC31CCN(CC2CCCC2)CC1,11.8,.,.,.,.,.,.,.,
COc1cccc(Cn2c(N)c(C#N)c3nc4ccccc4nc32)c1OC,.,92.2*,-15.2,-5.7,i,.,11.4,7.9,
COc1ccc(NC(=O)Nc2cccc3c2O[C@@H](CN(C)S(C)(=O)=O)[C@@H](C)CN([C@H](C)CO)C3=O)cc1,-1.6,.,.,.,.,-1.4,.,.,
COc1ccc(CC(=O)OCC(=O)N2N=C(c3ccccc3)CC2c2ccc(OC)cc2)cc1 (stereo not given),.,14.7,-27.8,3.2,i,-9.4,.,.,
CCOC(=O)c1nn(-c2ccc(OCC)cc2)c2nc(CC(C)C)c(C#N)c(=O)n12,.,31.3,-3.9,10.5,.,5.4,.,.,
CCOc1ccc(N=Cc2c(O)c3ccccc3oc2=O)cc1,.,9.8,-2.6,2.4,i,4.8,.,.,
N#Cc1c(N(CCO)CCO)nc(N)c2c(N)nc3c(c12)CC(=O)N3Cc1cccs1,.,72.8*,-0.5,-1.0,i,.,42.2*,12.4,Fluor interf inh=>100
CCOc1cc(C2C(C(C)=O)=C(O)C(=O)N2CCc2c[nH]c3ccccc23)ccc1O (stereo not given),-7.3,49.2*,-24.6,16.3,i,.,12.1,9.2,
O=C(NC(=S)Nc1ccc(N2CCOCC2)cc1)c1ccco1,.,-2.8,-2.6,-3.2,i,12.4,.,.,
COc1ccc2c3c(n(C)c2c1)[C@@H](CO)N(C(C)=O)CC31CN(C(=O)Nc2ccc(F)cc2)C1,0.2,.,.,.,.,.,.,.,
COc1ccccc1C(=O)Nc1ccc(Oc2nnc(-c3ccc(C)cc3)c3ccccc23)cc1,.,40.1*,1.0,-17.9,i,2.6,8.1,6.5,
COc1ccc(N2CCN(C(=O)CCCC(=O)c3ccccc3)CC2)cc1,-11.9,-9.5,-37.7,11.4,i,-2.2,.,.,
COc1ccccc1CN1C[C@H](C)[C@H](OC)CN(C)C(=O)c2ccc(NC(C)=O)cc2OC[C@H]1C,7.4,.,.,.,.,-13.7,.,.,
N#Cc1c(N)n(CCOC(=O)c2cccc(Br)c2)c2nc3ccccc3nc12,.,45.9*,-11.3,-17.1,.,-9.7,19.8,10.6,
Cc1oc2c(c1C(=O)N1CCC(C)CC1)C(=O)c1ccccc1C2=O,-99.7,41.5*,-13.1,-51.8,.,.,33.2,-0.2,
CC(=O)N1[C@@H]2c3ccc(-c4ccccc4)c(=O)n3C[C@@H]2[C@@H](CO)[C@@H]1C(=O)NC1CCC1,-0.4,.,.,.,.,5.4,.,.,
COc1ccc2cc(C(c3nnnn3C3CCCC3)N3CCc4ccccc4C3)c(=O)[nH]c2c1 (stereo not given),-39.6,72.1*,3.6,-3.7,i,-5.7,23.6,13.2,
Cc1ccc(C(=O)NCCn2c(N)c(C#N)c3nc4ccccc4nc32)cc1,.,10.5,-16.6,-1.1,.,2.3,.,.,
Nc1c(C(=O)NCCN2CCOCC2)c2nc3ccccc3nc2n1CCc1ccccc1F,.,43.3*,-9.2,-8.6,.,12.2,17.9,13.0,
CNC[C@@H]1Oc2c(NC(=O)c3nc4ccccc4s3)cccc2C(=O)N([C@@H](C)CO)C[C@H]1C,14.3,.,.,.,.,14.1,.,.,
SMILES,RAD52 anneal inh,Apaf-1 inh,DNA FID counter,UBC13 polyUb,Neddyl block,RAD54 branch,Apaf-1 inh conf,Rh110 interf inh,others
Cc1ccc2cc(C(c3nnnn3Cc3ccccc3)N3CCc4ccccc43)c(=O)[nH]c2c1 (stereo not given),.,43.3*,-11.6,5.5,i,7.1,18.3,4.3,
CO[C@H]1CN(C)C(=O)c2cc(NC(=O)c3ccc4c(c3)OCO4)ccc2OC[C@@H](C)N(CC2CC2)C[C@H]1C,4.5,.,.,.,.,-8.6,.,.,
Oc1cccc(/C=N/N=C/c2cccc(O)c2O)c1O,-9.8,-6.9,-1.4,-7.8,i,8.6,.,.,
COc1cccc(N2CCN(CC(=O)Nc3ccccc3C(=O)NCCc3ccccc3)CC2)c1,-18.8,49.5*,.,29.2,i,-8.7,12.2,4.6,
CN(C)C(=O)c1ccc(-c2ccc3c(c2)[C@H]2[C@H](CCN2Cc2cncnc2)[C@H](CO)N3)cc1,.,.,.,.,.,-6.0,.,.,
CN1c2ccc(-c3ccccc3)cc2[C@@H]2[C@@H](CCN2C(=O)NC2CCCCC2)[C@@H]1CO,9.7,.,.,.,.,.,.,.,
Nc1c(C(=O)NCc2ccc3c(c2)OCO3)c2nc3ccccc3nc2n1CCCN1CCOCC1,.,90.3*,2.2,0.7,.,.,44.1*,10.1,Fluor interf inh=>100
COCC(=O)Nc1ccc2c(c1)[C@H]1C[C@@H](CC(=O)NCCc3ccccc3)O[C@@H](CO)[C@H]1O2,-3.0,.,.,.,.,7.4,.,.,
O=C(c1ccco1)N1CCN(C(=O)c2cn(-c3ccccc3)nc2-c2ccc(F)cc2)CC1,0.8,72.0*,.,0.8,i,-6.9,15.2,6.1,
Nc1cccc2cnccc12,.,66.5*,11.6,-53.2,i,-6.3,15.4,1.2,
Clc1ccccc1-c1nn2c(-c3ccncc3)nnc2s1,.,46.7*,4.7,6.6,i,.,63.5*,0.3,Fluor interf inh=>100
COc1cc(NC(=O)c2ccc(Cl)cc2Cl)ccc1-c1cc2ccccc2oc1=O,.,2.9,0.4,39.3,i,4.6,.,.,
CCCN(C)C[C@H]1Oc2ncc(-c3cccc(C#N)c3)cc2C(=O)N([C@@H](C)CO)C[C@@H]1C,-7.4,.,.,.,.,-2.1,.,.,
COc1nc(N/N=C/c2ccc(-c3ccccc3[N+](=O)[O-])o2)nc(N2CCOCC2)n1,-25.0,54.4*,-10.6,-52.6,i,-8.3,25.8,7.3,
COc1ccc2c(c1)CC/C(=C\Nc1ccc3c(c1)OCO3)C2=O,-43.0,78.1*,3.5,-28.3,i,-1.1,47.4*,4.4,Fluor interf inh=>100
